Test results published in article PMC8800389 (Neuron, 2020).
Residue numbers refer to the chain shown, from its start. Each block holds one molecule with its values, some of them ahead of it.

Experiments:
[1] = cis/trans conformation of the PRP17 Gly94-Pro95 bond by 1H-13C HSQC; format: physicochemical; details: 500 μM peptide in PBS (pH 7.4), 5 % v/v D2O, 750 MHz
PPIL1 = molecular target: T1, PPIL1 (Homo sapiens, UniProt Q9Y3C6); format: biochemical; details: catalytic concentrations of PPIL1 WT, 25 mM sodium phosphate, 100 mM NaCl, 1 mM dithiothreitol, 5% D2O, pH 7.0, 950 MHz; Figure S6I
T1 sequence (Q9Y3C6 1-166): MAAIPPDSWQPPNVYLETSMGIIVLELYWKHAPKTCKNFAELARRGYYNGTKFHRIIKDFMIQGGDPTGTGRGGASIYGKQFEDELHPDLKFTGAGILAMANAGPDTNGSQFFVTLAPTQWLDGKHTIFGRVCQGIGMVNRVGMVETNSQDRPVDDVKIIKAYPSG
In short: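 Substrate: uniformly 15N-labeled PRP17 peptide (residues 84–101), made as a His-SUMO fusion in BL21(DE3) in 15N minimal medium. Induction was 1 mM IPTG, 37 °C, 8 h. Ni-NTA, SUMO protease cleavage (30 °C, 6 h) and C18 reverse-phase HPLC followed, then lyophilisation. ZZ mixing times 120 (×2), 150, 200, 250 (×2), 350, 450, 600 and 750 ms on a TXO cryoprobe.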

[2] = molecular target: T2, PPIL1 p.T107A, purified recombinant (human, UniProt Q9Y3C6 1-166, p.T107A); experiment: SPR
T2 sequence (looked up): T1 sequence (Q9Y3C6 1-166) with T107A

Molecule: Ac-FAPEFGPENPFRT-NH2
Gly94-Pro95 bond conformation [1]: present in both cis and trans conformations

proline isomerization by PPIL1 WT (ZZ exchange) (PPIL1): This was also confirmed
Molecule: TYETMFAPEFGPENPFRT

binding result [2]: binds
B1: N-terminal GST tagged SKIP 59–129 (domain or fragment, UniProt Q13573 59-129, looked up)
chain: GDGGAFPEIHVAQYPLDMGRKKKMSNALAIQVDSEGKIKYDAIARQGQSKDKVIYSKYTDLVPKEVMNADD
